# In ChEMBL document CHEMBL1155468, “Syntheses and evaluation of anticonvulsant profile and teratogenicity of novel amide derivatives of branched aliphatic carboxylic acids with 4-aminobenzensulfonamide” (J Med Chem, 2010):
# Activity calls are given as the source filed them. The calls are words filed in the database; no cut-off is given here.
# Legend:
# Mus musculus [1] = assay: Anticonvulsant activity in CF1 albino mouse assessed as inhibition of maximal electroshock-induced seizures at 30 mg/kg, ip after 0.5 hrs; type: functional, organism-based; parameters: dose 30 mg/kg
# Summary of the method: (§1)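 Test compounds suspended in 0.5% methylcellulose and given ip to adult male CF no. 1 albino mice (18-25 g) at 0.01 mL/g body weight before maximal electroshock challenge.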
# Mus musculus [2] = assay: Anticonvulsant activity in CF1 albino mouse assessed as inhibition of maximal electroshock-induced seizures at 100 mg/kg, ip after 0.5 hrs; type: functional, organism-based; parameters: dose 100 mg/kg; summary of the method: as §1
# Mus musculus [3] = assay: Teratogenic effect in SWV mouse assessed as fetuses with neural tube deffects at 462 mg/kg, ip administered on morning of day 8 of gestation; type: toxicity, organism-based; parameters: dose 462 mg/kg, route intraperitoneal; conditions: in vivo
# Summary of the method: (§2)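 Two-month-old nulligravid SWV females were mated overnight and checked for vaginal plugs the next morning; gestation onset was set at 10 p.m. the previous night. On gestation day 8.5, each dam received a single ip injection (0.55-2.7 mmol/kg range) or vehicle (25% aqueous Cremophor EL) at 10 μL/g body weight. Litters were scored for implants, resorptions, live and dead fetuses, and fetuses with neural tube defects.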
# Mus musculus [4] = assay: Teratogenic effect in SWV mouse assessed as resorptions at 279 mg/kg, ip administered on morning of day 8 of gestation; type: toxicity, organism-based; parameters: dose 279 mg/kg, route intraperitoneal; conditions: in vivo
# Summary of the method: (§3)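 SWV inbred mice: two-month-old nulligravid females mated overnight with males and checked for vaginal plugs next morning; gestation onset taken as 10 p.m. the previous night. On gestation day 8.5 each dam got one ip injection, 0.55–2.7 mmol/kg, in 25% aqueous Cremophor EL (vehicle controls dosed alike), 10 μL/g body weight. Litters and implants tallied; resorptions and live fetuses reported as counts with percentages.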
# Rattus norvegicus [5] = assay: Anticonvulsant activity in Sprague-Dawley rat assessed as inhibition of maximal electroshock-induced seizures at 30 mg/kg, po after 2 hrs
# Mus musculus [6] = assay: Teratogenic effect in SWV mouse assessed as live fetuses at 279 mg/kg, ip administered on morning of day 8 of gestation; type: toxicity, organism-based; parameters: dose 279 mg/kg, route intraperitoneal; conditions: in vivo; summary of the method: as §2
# Rattus norvegicus [7] = assay: Anticonvulsant activity in Sprague-Dawley rat assessed as inhibition of maximal electroshock-induced seizures at 30 mg/kg, po after 4 hrs
# Mus musculus [8] = assay: Anticonvulsant activity in CF1 albino mouse assessed as inhibition of subcutaneous pentylenetetrazole-induced seizures at 300 mg/kg, ip after 4 hrs; type: functional, organism-based; parameters: dose 300 mg/kg
# Summary of the method: (§4)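 Adult male CF no. 1 albino mice (18-25 g) dosed ip with compound suspended in 0.5% methylcellulose (0.01 mL/g). Convulsant: pentylenetetrazol dissolved in 0.9% saline as a 0.85% solution for mice, given subcutaneously.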
# Mus musculus [9] = assay: Anticonvulsant activity in CF1 albino mouse assessed as inhibition of subcutaneous pentylenetetrazole-induced seizures at 30 mg/kg, ip after 4 hrs; type: functional, organism-based; parameters: dose 30 mg/kg; summary of the method: as §4
# Mus musculus [10] = assay: Anticonvulsant activity in CF1 albino mouse assessed as inhibition of maximal electroshock-induced seizures at 100 mg/kg, ip after 4 hrs; type: functional, organism-based; parameters: dose 100 mg/kg; summary of the method: as §1
# Mus musculus [11] = assay: Anticonvulsant activity in CF1 albino mouse assessed as inhibition of maximal electroshock-induced seizures at 300 mg/kg, ip after 0.5 hrs; type: functional, organism-based; parameters: dose 300 mg/kg; summary of the method: as §1
# Mus musculus [12] = assay: Teratogenic effect in SWV mouse assessed as resorptions at 141 mg/kg, ip administered on morning of day 8 of gestation; type: toxicity, organism-based; parameters: dose 141 mg/kg, route intraperitoneal; conditions: in vivo; summary of the method: as §3
# Mus musculus [13] = assay: Anticonvulsant activity in CF1 albino mouse assessed as inhibition of subcutaneous pentylenetetrazole-induced seizures at 100 mg/kg, ip after 0.5 hrs; type: functional, organism-based; parameters: dose 100 mg/kg; summary of the method: as §4
# Mus musculus [14] = assay: Teratogenic effect in SWV mouse assessed as live fetuses at 141 mg/kg, ip administered on morning of day 8 of gestation; type: toxicity, organism-based; parameters: dose 141 mg/kg, route intraperitoneal; conditions: in vivo; summary of the method: as §2
# Rattus norvegicus [15] = assay: Neurotoxicity in Sprague-Dawley rat assessed as motor impairment at 30 mg/kg, po after 0.25 to 4 hrs; conditions: in vivo
# Rattus norvegicus [16] = assay: Anticonvulsant activity in Sprague-Dawley rat assessed as inhibition of maximal electroshock-induced seizures at 30 mg/kg, po after 1 hr
# Mus musculus [17] = assay: Anticonvulsant activity in CF1 albino mouse assessed as inhibition of subcutaneous pentylenetetrazole-induced seizures at 300 mg/kg, ip after 0.5 hrs; type: functional, organism-based; parameters: dose 300 mg/kg; summary of the method: as §4
# Mus musculus [18] = assay: Teratogenic effect in SWV mouse assessed as live fetuses at 462 mg/kg, ip administered on morning of day 8 of gestation; type: toxicity, organism-based; parameters: dose 462 mg/kg, route intraperitoneal; conditions: in vivo; summary of the method: as §3
# Mus musculus [19] = assay: Teratogenic effect in SWV mouse assessed as fetuses with neural tube deffects at 279 mg/kg, ip administered on morning of day 8 of gestation; type: toxicity, organism-based; parameters: dose 279 mg/kg, route intraperitoneal; conditions: in vivo; summary of the method: as §2
# Mus musculus [20] = assay: Neurotoxicity in CF1 albino mouse assessed as motor impairment at 300 mg/kg, ip after 4 hrs; type: toxicity, organism-based; parameters: dose 300 mg/kg, route intraperitoneal; conditions: in vivo
# Mus musculus [21] = assay: Anticonvulsant activity in CF1 albino mouse assessed as inhibition of subcutaneous pentylenetetrazole-induced seizures at 100 mg/kg, ip after 4 hrs; type: functional, organism-based; parameters: dose 100 mg/kg; summary of the method: as §4
# Mus musculus [22] = assay: Teratogenic effect in SWV mouse assessed as resorptions at 462 mg/kg, ip administered on morning of day 8 of gestation; type: toxicity, organism-based; parameters: dose 462 mg/kg, route intraperitoneal; conditions: in vivo; summary of the method: as §3
# Mus musculus [23] = assay: Neurotoxicity in CF1 albino mouse assessed as motor impairment at 30 mg/kg, ip after 4 hrs; type: toxicity, organism-based; parameters: dose 30 mg/kg, route intraperitoneal; conditions: in vivo
# Mus musculus [24] = assay: Anticonvulsant activity in CF1 albino mouse assessed as inhibition of maximal electroshock-induced seizures at 30 mg/kg, ip after 4 hrs; type: functional, organism-based; parameters: dose 30 mg/kg; summary of the method: as §1
# Mus musculus [25] = assay: Anticonvulsant activity in CF1 albino mouse assessed as inhibition of subcutaneous pentylenetetrazole-induced seizures at 30 mg/kg, ip after 0.5 hrs; type: functional, organism-based; parameters: dose 30 mg/kg; summary of the method: as §4
# Mus musculus [26] = assay: Neurotoxicity in CF1 albino mouse assessed as motor impairment at 100 mg/kg, ip after 4 hrs; type: toxicity, organism-based; parameters: dose 100 mg/kg, route intraperitoneal; conditions: in vivo
# Rattus norvegicus [27] = assay: Anticonvulsant activity in po dosed rat assessed as inhibition of maximal electroshock-induced seizures
# Rattus norvegicus [28] = organism: Rattus norvegicus; assay: Protective index, ratio of TD50 for rat to ED50 for maximal electroshock-induced rat seizure model
# Mus musculus [29] = assay: Anticonvulsant activity in CF1 albino mouse assessed as inhibition of maximal electroshock-induced seizures at 300 mg/kg, ip after 4 hrs; type: functional, organism-based; parameters: dose 300 mg/kg; summary of the method: as §1
compound,measurement,setting,value
CCC(C)C(=O)Nc1ccc(S(N)(=O)=O)cc1 (centres undefined),Activity,Mus musculus [1],Active
same,Activity,Mus musculus [2],Active
same,Activity,Mus musculus [3],25.4%
same,Activity,Mus musculus [4],8.8%
same,Activity,Rattus norvegicus [5],Active
same,Activity,Mus musculus [6],91.2%
same,Activity,Rattus norvegicus [7],Active
same,Activity,Mus musculus [8],inactive
same,Activity,Mus musculus [9],inactive
same,Activity,Mus musculus [10],Active
same,Activity,Mus musculus [11],Active
same,Activity,Mus musculus [12],8.2%
same,Activity,Mus musculus [13],inactive
same,Activity,Mus musculus [14],91.8%
same,Activity,Rattus norvegicus [15],Non-toxic
same,Activity,Rattus norvegicus [16],Active
same,Activity,Mus musculus [17],inactive
same,Activity,Mus musculus [18],50.9%
same,Activity,Mus musculus [19],4.4%
same,Activity,Mus musculus [20],Non-toxic
same,Activity,Mus musculus [21],inactive
same,Activity,Mus musculus [22],49.1%
same,Activity,Mus musculus [23],Non-toxic
same,Activity,Mus musculus [24],Active
same,Activity,Mus musculus [25],inactive
same,Activity,Mus musculus [26],Non-toxic
same,ED50,Rattus norvegicus [27],7.6 mg/kg
same,Ratio TD50/ED50,Rattus norvegicus [28],>65.7
same,Activity,Mus musculus [29],Active
